Results: ChEMBL document CHEMBL1255395, “Laninamivir prodrug CS-8958, a long-acting neuraminidase inhibitor, shows superior anti-influenza virus activity after a single administration” (Antimicrob Agents Chemother, 2010)
The source made the active and inactive calls.

Tests used:
[1] = Half life in mouse; format: ADME, organism-based; settings: in vivo
Influenza A virus [2] = assay: Antimicrobial activity against Influenza A virus (A/Puerto Rico/8/34(H1N1)) infected in BALB/c mouse assessed as increase in mouse survival at 1.1 mg/kg, po bid administered 11 hrs post infection for 5 days […] infection; format: functional, organism-based; parameters: dose 1.1 mg/kg; settings: A/Puerto Rico/8/1934(H1N1)
In short: (§1)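 Female BALB/c mice (5–6 weeks) infected intranasally with A/PR/8/34 at 100 PFU, n = 10 per group. Each mouse got one intranasal dose at 11 hpi plus oral doses twice daily from 11 hpi to 120 hpi. Drug went by one route and saline by the other, all in saline vehicle. Survival was followed daily to day 20 and analysed by Kaplan-Meier with a log-rank test against the saline group.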

Influenza A virus [3] = assay: Antimicrobial activity against Influenza A virus (A/Puerto Rico/8/34(H1N1)) infected in BALB/c mouse assessed as reduction in viral titer in lung at 10 mg/kg, po bid repeated regimen after 11 hrs post infection; format: functional, organism-based; parameters: dose 10 mg/kg; settings: A/Puerto Rico/8/1934(H1N1), TDE = time-dependent effect
In short: (§2)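 BALB/c mice infected intranasally with A/PR/8/34 at 30 PFU. Oral drug was given twice daily from 11 hpi with intranasal saline at 11 hpi, or a single intranasal dose at 11 hpi with oral saline on the same schedule. Lungs (n = 3) were harvested at 35, 59 and 83 hpi. Titers were measured by MDCK plaque assay, log10 PFU/lungs.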

Influenza A virus [4] = assay: Antimicrobial activity against Influenza A virus (A/Puerto Rico/8/34(H1N1)) infected in BALB/c mouse assessed as reduction in viral titer in lung at 1 mg/kg, po bid repeated regimen after 11 hrs post infection; format: functional, organism-based; parameters: dose 1 mg/kg; settings: A/Puerto Rico/8/1934(H1N1), TDE = time-dependent effect; in short: as §2
Influenza B virus [5] = assay: Antimicrobial activity against Influenza B virus (B/Malaysia/2506/2004) infected po dosed Mustela putorius furo assessed as nasal viral titer treated bid after 4 hrs post infection measured after 1 day; format: functional, organism-based
In short: (§3)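 Ferrets (600–800 g), seronegative by hemagglutination inhibition, anaesthetized with ketamine/xylazine and infected with B/Malaysia/2506/2004, 1,000 PFU/100 μl. From 4 hpi they received either a single intranasal dose (saline, 0.05 or 0.5 μmol/kg) or 25 mg/kg oral twice daily. Nasal wash titers measured by MDCK plaque assay on days 1, 2 and 3, log10 PFU/ml (n = 5). Undetectable samples entered at the lower limit of detection.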

Influenza B virus [6] = assay: Antimicrobial activity against Influenza B virus (B/Malaysia/2506/2004) infected po dosed Mustela putorius furo assessed as nasal viral titer treated bid after 4 hrs post infection measured after 2 days; format: functional, organism-based; in short: as §3
Influenza B virus [7] = assay: Antimicrobial activity against Influenza B virus (B/Malaysia/2506/2004) infected po dosed Mustela putorius furo assessed as nasal viral titer treated bid after 4 hrs post infection measured after 3 days; format: functional, organism-based; in short: as §3
Influenza A virus [8] = assay: Antimicrobial activity against oseltamivir-sensitive influenza A virus (A/Yokohama/67/2006 (H1N1)) clone 1 infected in BALB/c mouse assessed as reduction in viral titer in lung at 1.0 mg/kg, po administered qd post 13 hrs infection measured after 37 hrs post infection; format: functional, organism-based; parameters: dose 1 mg/kg
Influenza A virus [9] = assay: Antimicrobial activity against oseltamivir-sensitive influenza A virus (A/Yokohama/67/2006 (H1N1)) clone 1 infected in BALB/c mouse assessed as reduction in viral titer in lung at 1.0 mg/kg, po administered QD post 13 hrs infection measured after 61 hrs post infection; format: functional, organism-based; parameters: dose 1 mg/kg
Influenza A virus [10] = assay: Antimicrobial activity against oseltamivir-sensitive influenza A virus (A/Yokohama/67/2006 (H1N1)) clone 1 infected in BALB/c mouse assessed as reduction in viral titer in lung at 1.0 mg/kg, po administered QD post 13 hrs infection measured after 85 hrs post infection; format: functional, organism-based; parameters: dose 1 mg/kg
Influenza A virus [11] = assay: Antimicrobial activity against oseltamivir-sensitive influenza A virus (A/Yokohama/67/2006 (H1N1)) clone 1 infected in BALB/c mouse assessed as reduction in viral titer in lung at 10 mg/kg, po administered QD post 13 hrs infection measured after 37 hrs post infection; format: functional, organism-based; parameters: dose 10 mg/kg
Influenza A virus [12] = assay: Antimicrobial activity against oseltamivir-sensitive influenza A virus (A/Yokohama/67/2006 (H1N1)) clone 1 infected in BALB/c mouse assessed as reduction in viral titer in lung at 10 mg/kg, po administered QD post 13 hrs infection measured after 61 hrs post infection; format: functional, organism-based; parameters: dose 10 mg/kg
Influenza A virus [13] = assay: Antimicrobial activity against oseltamivir-sensitive influenza A virus (A/Yokohama/67/2006 (H1N1)) clone 1 infected in BALB/c mouse assessed as reduction in viral titer in lung at 10 mg/kg, po administered QD post 13 hrs infection measured after 85 hrs post infection; format: functional, organism-based; parameters: dose 10 mg/kg
Rattus norvegicus = species: Rattus norvegicus; assay: Half life in rat assessed as oseltamivir carboxylate; format: ADME, organism-based; settings: in vivo
Influenza A virus [14] = assay: Antimicrobial activity against Influenza A virus (A/Puerto Rico/8/34(H1N1)) infected in BALB/c mouse assessed as increase in mouse survival at 110 mg/kg, po for 1 days before infection; format: functional, organism-based; parameters: dose 110 mg/kg; settings: A/Puerto Rico/8/1934(H1N1)
In short: (§4)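 Mice received one oral dose (200 μl in saline) at 1 day or 12 h before intranasal infection with A/PR/8/34 at 100 PFU. Saline controls were dosed intranasally 7 days before infection. n = 8 per group. Survival was monitored to 20 dpi and compared with saline by log-rank test.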

Influenza A virus [15] = assay: Antimicrobial activity against Influenza A virus (A/Puerto Rico/8/34(H1N1)) infected in BALB/c mouse assessed as increase in mouse survival at 110 mg/kg, po for 12 hrs before infection; format: functional, organism-based; parameters: dose 110 mg/kg; settings: A/Puerto Rico/8/1934(H1N1); in short: as §4
Influenza A virus [16] = assay: Antimicrobial activity against Influenza A virus (A/Puerto Rico/8/34(H1N1)) infected in BALB/c mouse assessed as increase in mouse survival at 1.1 mg/kg, po bid administered 11 hrs post infection for 5 days […] infection measured on day 20; format: functional, A/Puerto Rico/8/1934(H1N1); in short: as §1
Influenza A virus [17] = assay: Antimicrobial activity against Influenza A virus (A/Puerto Rico/8/34(H1N1)) infected in BALB/c mouse assessed as increase in mouse survival at 1.1 mg/kg, po for 7 days post infection; format: functional, organism-based; parameters: dose 1.1 mg/kg; settings: A/Puerto Rico/8/1934(H1N1)
Influenza A virus [18] = assay: Antimicrobial activity against Influenza A virus (A/Puerto Rico/8/34(H1N1)) infected in BALB/c mouse assessed as increase in mouse survival at 1.1 mg/kg, po for 4 days post infection; format: functional, organism-based; parameters: dose 1.1 mg/kg; settings: A/Puerto Rico/8/1934(H1N1)
Influenza A virus [19] = assay: Antimicrobial activity against Influenza A virus (A/Puerto Rico/8/34(H1N1)) infected in BALB/c mouse assessed as increase in mouse survival at 1.1 mg/kg, po for 1 day post infection; format: functional, organism-based; parameters: dose 1.1 mg/kg; settings: A/Puerto Rico/8/1934(H1N1)
Influenza A virus [20] = assay: Antimicrobial activity against Influenza A virus (A/Puerto Rico/8/34(H1N1)) infected in BALB/c mouse assessed as increase in mouse survival at 1.1 mg/kg, po for 12 hrs post infection; format: functional, organism-based; parameters: dose 1.1 mg/kg; settings: A/Puerto Rico/8/1934(H1N1)
Influenza A virus [21] = assay: Antimicrobial activity against Influenza A virus (A/Puerto Rico/8/34(H1N1)) infected in BALB/c mouse assessed as increase in mouse survival at 11 mg/kg, po for 7 days post infection; format: functional, organism-based; parameters: dose 11 mg/kg; settings: A/Puerto Rico/8/1934(H1N1)
Influenza A virus [22] = assay: Antimicrobial activity against Influenza A virus (A/Puerto Rico/8/34(H1N1)) infected in BALB/c mouse assessed as increase in mouse survival at 11 mg/kg, po for 4 days post infection; format: functional, organism-based; parameters: dose 11 mg/kg; settings: A/Puerto Rico/8/1934(H1N1)
Influenza A virus [23] = assay: Antimicrobial activity against Influenza A virus (A/Puerto Rico/8/34(H1N1)) infected in BALB/c mouse assessed as increase in mouse survival at 11 mg/kg, po for 1 day post infection; format: functional, organism-based; parameters: dose 11 mg/kg; settings: A/Puerto Rico/8/1934(H1N1)
Influenza A virus [24] = assay: Antimicrobial activity against Influenza A virus (A/Puerto Rico/8/34(H1N1)) infected in BALB/c mouse assessed as increase in mouse survival at 11 mg/kg, po for 12 hrs post infection; format: functional, organism-based; parameters: dose 11 mg/kg; settings: A/Puerto Rico/8/1934(H1N1)

CO[C@@H]([C@@H]1OC(C(=O)O)=C[C@H](NC(=N)N)[C@H]1NC(C)=O)[C@H](O)CO [LANINAMIVIR]
41.4 h: half-life [1]

CCOC(=O)C1=C[C@@H](OC(CC)CC)[C@H](NC(C)=O)[C@@H](N)C1.O=P(O)(O)O [OSELTAMIVIR PHOSPHATE]
7 h: t1/2 (Rattus norvegicus)
50%: Activity (Influenza A virus [16])
active: Activity (Influenza A virus [2]) | Activity (Influenza A virus [3]) tde | Activity (Influenza A virus [4]) tde | Activity (Influenza B virus [5]) Dose-dependent effect | Activity (Influenza B virus [6]) Dose-dependent effect | Activity (Influenza B virus [7]) Dose-dependent effect | Activity (Influenza A virus [8]) | Activity (Influenza A virus [9]) | Activity (Influenza A virus [10]) | Activity (Influenza A virus [11]) | Activity (Influenza A virus [12]) | Activity (Influenza A virus [13]) | Activity (Influenza A virus [14]) | Activity (Influenza A virus [15])
inactive: Activity (Influenza A virus [17]) | Activity (Influenza A virus [18]) | Activity (Influenza A virus [19]) | Activity (Influenza A virus [20]) | Activity (Influenza A virus [21]) | Activity (Influenza A virus [22]) | Activity (Influenza A virus [23]) | Activity (Influenza A virus [24])
